Data set [1] can be described thus: Retention time of the compound by HPLC analysis. It counts as physicochemical. An outline of the steps: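 Preparative HPLC run as a linear gradient of solvent B over 30 min, starting at 30% B and ending at 70% or 80% B depending on the compound. Retention time was taken at elution.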
Data set [2] deals with HOS. Briefly: Cytotoxicity against human HOS cells assessed as ATP level by luciferase reporter assay. The data set is classed as cell-based. An outline of the steps: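 HOS cells were exposed to compound and viability was read as ATP level by luciferase reporter. […] SI is CC50 divided by WT-vector EC50.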
A general note: A reporter such as luciferase makes a cellular process visible.

The subject of data set [3] is Human immunodeficiency virus 1. Briefly: Antiviral activity against raltegravir-resistant HIV-1 harboring integrase G140S/Q148H double mutant infected in human HOS cells pretreated with compound for 3 hrs by single-round HIV-1 infectivity assay. It counts as functional, organism-based. The following applies: Human immunodeficiency virus 1, HOS.
Data set [4] in a line: Selectivity index, ratio of CC50 for human HOS cells to EC50 for HIV-1 harboring wild type integrase infected in human HOS cells. As to conditions: read-out: Ratio CC50/EC50. The data set is classed as toxicity, cell-based. An outline of the steps: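 HOS cells were exposed to compound and viability was read as ATP level by luciferase reporter. SI is CC50 divided by WT-vector EC50.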

Data set [5] deals with Human immunodeficiency virus 1. Briefly: Antiviral activity against raltegravir-resistant HIV-1 harboring integrase Y143R mutant infected in human HOS cells pretreated with compound for 3 hrs by single-round HIV-1 infectivity assay. It counts as functional, organism-based. The following applies: Human immunodeficiency virus 1, HOS.
For data set [6], the target named is T1, Human immunodeficiency virus type 1 integrase (Human immunodeficiency virus 1, UniProt Q7ZJM1).
T1 sequence (Q7ZJM1 whole entry): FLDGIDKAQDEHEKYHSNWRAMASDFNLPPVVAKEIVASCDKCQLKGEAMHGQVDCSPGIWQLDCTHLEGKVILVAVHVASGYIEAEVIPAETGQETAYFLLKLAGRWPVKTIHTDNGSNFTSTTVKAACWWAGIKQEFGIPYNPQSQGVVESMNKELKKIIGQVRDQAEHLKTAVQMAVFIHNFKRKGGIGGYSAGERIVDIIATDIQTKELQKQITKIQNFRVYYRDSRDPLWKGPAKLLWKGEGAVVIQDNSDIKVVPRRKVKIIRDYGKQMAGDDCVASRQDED
The test system of data set [7] is Human immunodeficiency virus 1. Briefly: Ratio of EC50 for raltegravir-resistant HIV-1 harboring integrase G140S/Q148H double mutant infected in human HOS cells to EC50 for HIV-1 harboring integrase wild type integrase infected in human HOS cells. It counts as functional.
For data set [8], the system named is Human immunodeficiency virus 1. Nature of the data set: Ratio of EC50 for raltegravir-resistant HIV-1 harboring integrase Y143R mutant infected in human HOS cells to EC50 for HIV-1 harboring integrase wild type integrase infected in human HOS cells. The data set is classed as functional.
Data set [9] deals with Human immunodeficiency virus 1. Nature of the data set: Antiviral activity against raltegravir-resistant HIV-1 harboring integrase N155H mutant infected in human HOS cells pretreated with compound for 3 hrs by single-round HIV-1 infectivity assay. It counts as functional, organism-based. As to conditions: Human immunodeficiency virus 1, HOS.
Data set [10] deals with T1, Human immunodeficiency virus type 1 integrase. Nature of the data set: Inhibition of strand transfer activity of HIV-1 integrase using [gamma-32P]-labeled DNA as substrate. Summed up:
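Gel-based assay with radiolabelled oligonucleotide substrate and Mg2+ cofactor, measuring strand transfer by recombinant HIV-1 integrase. IC50 determined.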

Data set [11] deals with Human immunodeficiency virus 1. Briefly: Antiviral activity against HIV-1 harboring wild type integrase infected in human HOS cells pretreated with compound for 3 hrs by single-round HIV-1 infectivity assay. The data set is classed as functional, organism-based. As to conditions: Human immunodeficiency virus 1, HOS.
The subject of data set [12] is Human immunodeficiency virus 1. Nature of the data set: Ratio of EC50 for raltegravir-resistant HIV-1 harboring integrase N155H mutant infected in human HOS cells to EC50 for HIV-1 harboring integrase wild type integrase infected in human HOS cells. The data set is classed as functional.

Some results are limits rather than exact numbers.

In general, CC50 refers to the concentration that lowers cell viability or growth by half. For orientation: EC50 means the concentration at which the effect is half-maximal. By IC50 is commonly meant the concentration that gives 50% inhibition. Read a low IC50 as greater potency.

For the molecule `COC(=O)[C@@H](Nc1c(C(=O)NCc2ccc(F)cc2F)c(=O)n(O)c2ncccc12)c1ccccc1`, the Retention_time in data set [1] turned out to be 22.6 min. Further, the CC50 in data set [2] was > 250000 nM.

For the molecule `CN(C)c1c(C(=O)NCc2ccc(F)cc2F)c(=O)n(O)c2ncccc12`, the EC50 in [3] stood at 6800 nM; in [5], 273 nM; in [9], 2300 nM; in data set [11], 268 nM. Further, the selectivity ratio in data set [4] was determined as 49. The IC50 in [6] is 21000 nM; in data set [10], 87 nM. In addition, the results for the “Ratio EC50” value in [7], in data set [8] and in [12] were 25, 1 and 9, respectively. In data set [1], this molecule gave a Retention_time of 21.6 min. For the same molecule, the CC50 in data set [2] amounted to 13000 nM.

`COC(=O)[C@@H](CO)Nc1c(C(=O)NCc2ccc(F)cc2F)c(=O)n(O)c2ncccc12`: the IC50 in data set [6] was 4400 nM; in data set [10] it was 13 nM. For the same molecule, the Retention_time in data set [1] was 20.5 min. Further, the EC50 in [11] was determined as 14.2 nM.

Turning to `Nc1ccc(-c2ccc(Nc3c(C(=O)NCc4ccc(F)cc4F)c(=O)n(O)c4ncccc34)cc2)cc1`, in [4], the selectivity ratio was > 39700. Also, the IC50 was 80000 nM in data set [6] and 130 nM in data set [10]. The “Ratio EC50” value in [8] amounted to 16. The molecule further registered a Retention_time in [1] of 15.6 min. The 50% cytotoxic concentration (CC50) in data set [2] is > 250000 nM. In data set [11], the EC50 was found to be 6.3 nM.

Take `NCCNc1c(C(=O)NCc2ccc(F)cc2F)c(=O)n(O)c2ncccc12`: the values for the IC50 in data set [6] and in data set [10] were 4500 nM and 39 nM, respectively. The molecule also showed a Retention_time in [1] of 25.9 min. In addition, the CC50 in data set [2] was 9600 nM. Besides, in data set [11], the EC50 was determined as 35 nM.

For `O=C(NCc1ccc(F)cc1F)c1c(N2CCOCC2)c2cccnc2n(O)c1=O`, the EC50 is 6920 nM in [3], 1800 nM in data set [5], 3730 nM in data set [9] and 1200 nM in [11]. The selectivity ratio in [4] was determined as 7. The IC50 came to 77000 nM in data set [6] and 79 nM in data set [10]. In addition, the “Ratio EC50” value in [7] is reported as 6; in [8] it was 1.5; in data set [12], 3. The same molecule yielded a Retention_time in data set [1] of 20.5 min. For the same molecule, in [2], the CC50 stood at 8400 nM.

Turning to `O=C(NCc1ccc(F)cc1F)c1c(NC2CCCCCC2)c2cccnc2n(O)c1=O`, the concentration giving a half-maximal response (EC50) in data set [3] amounted to 35 nM; in [5], 6.6 nM; in data set [9] it was 14 nM; in data set [11], 12 nM. The selectivity ratio in data set [4] came to 5670. In addition, the IC50 stood at 13000 nM in [6] and 460 nM in data set [10]. In addition, the results for the “Ratio EC50” value in [7], in [8] and in data set [12] were 3, 0.55 and 1, respectively. This molecule also yielded a Retention_time in data set [1] of 25.8 min. Further, in data set [2], the CC50 was found to be 68000 nM.

Turning to `O=C(NCc1ccc(F)cc1F)c1c(Nc2ccc(-c3ccccc3)cc2)c2cccnc2n(O)c1=O`, the selectivity ratio in data set [4] is > 672. The IC50 in [6] stood at 52000 nM; in data set [10], 340 nM. In [8], the “Ratio EC50” value is 1. Moreover, the Retention_time in [1] is 22.8 min. For the same molecule, the CC50 in data set [2] is > 250000 nM. In addition, the concentration giving a half-maximal response (EC50) in [11] was found to be 372 nM.

As for `CNc1c(C(=O)NCc2ccc(F)cc2F)c(=O)n(O)c2ncccc12`, the IC50 in data set [6] was found to be 3700 nM; in [10], 27 nM. In [1], this molecule had a Retention_time of 26.4 min. Besides, the CC50 in data set [2] was > 250000 nM. In data set [11], the EC50 turned out to be 3.1 nM.

Consider `O=C(NCc1ccc(F)cc1F)c1c(NCCc2ccccc2)c2cccnc2n(O)c1=O`, for which the figures for the IC50 in data set [6] and in data set [10] were 8000 nM and 50 nM, respectively. The molecule also returned a Retention_time in [1] of 22 min. In addition, the cytotoxic concentration (CC50) in [2] was > 250000 nM. In addition, in [11], the EC50 amounted to 14 nM.

As for `COC(=O)[C@@H](C)Nc1c(C(=O)NCc2ccc(F)cc2F)c(=O)n(O)c2ncccc12`, the EC50 in data set [3] was 89 nM; in data set [5] it was 8.1 nM; in [11], 11.3 nM. In addition, the Retention_time in [1] came out at 26.4 min. In addition, in [2], the CC50 was > 250000 nM.

For the molecule `CC(C)Nc1c(C(=O)NCc2ccc(F)cc2F)c(=O)n(O)c2ncccc12`, the IC50 in [6] was found to be 1800 nM; in [10], 16 nM. In data set [1], this molecule gave a Retention_time of 17 min. For the same molecule, in data set [2], the CC50 is > 250000 nM. The concentration giving a half-maximal response (EC50) in data set [11] amounted to 7.2 nM.

In the case of `CCCCCNc1c(C(=O)NCc2ccc(F)cc2F)c(=O)n(O)c2ncccc12`, the IC50 in data set [6] was determined as 8200 nM; in [10], 24 nM. This molecule registered a Retention_time in data set [1] of 23.7 min. Moreover, the CC50 in data set [2] amounted to 94000 nM. In data set [11], the EC50 was 7.4 nM.

With `O=C(NCc1ccc(F)cc1F)c1c(Nc2ccc3c(c2)Cc2ccccc2-3)c2cccnc2n(O)c1=O`, in data set [4], the selectivity ratio is > 1460. Further, the concentration for half-maximal inhibition (IC50) is 46000 nM in data set [6] and 840 nM in data set [10]. The “Ratio EC50” value in data set [8] is reported as 3. In addition, in data set [1], the Retention_time is recorded as 21.3 min. Moreover, in data set [2], the CC50 is > 250000 nM. Moreover, the EC50 in [11] came out at 171 nM.

As to `N#Cc1ccc(-c2ccc(Nc3c(C(=O)NCc4ccc(F)cc4F)c(=O)n(O)c4ncccc34)cc2)cc1`, the selectivity ratio in [4] was > 2030. The IC50 in data set [6] is 70000 nM; in data set [10] it was 130 nM. For the same molecule, in data set [8], the “Ratio EC50” value was determined as 3. The Retention_time in data set [1] is on record as 22.3 min. In data set [2], the CC50 was > 250000 nM. Further, in data set [11], the EC50 is 123 nM.

Consider `CCOC(=O)[C@@H]1CCCN1c1c(C(=O)NCc2ccc(F)cc2F)c(=O)n(O)c2ncccc12`, for which, in [4], the selectivity ratio turned out to be 31. Further, the EC50 came to 1660 nM in data set [5] and 590 nM in data set [11]. Besides, the IC50 in data set [6] was 86000 nM; in data set [10], 310 nM. Besides, the “Ratio EC50” value in data set [8] worked out at 3. The Retention_time in data set [1] is recorded as 12.5 min. Besides, the CC50 in data set [2] stood at 18000 nM.

Regarding `COC(=O)[C@H](C)Nc1c(C(=O)NCc2ccc(F)cc2F)c(=O)n(O)c2ncccc12`, in data set [1], the Retention_time amounted to 26.4 min. For the same molecule, the EC50 in data set [11] was 4.2 nM.

For `O=C(NCc1ccc(F)cc1F)c1c(Nc2ccccc2)c2cccnc2n(O)c1=O`, the figures for the IC50 in [6] and in data set [10] were 6900 nM and 18 nM, respectively. Moreover, in [1], the Retention_time turned out to be 20.2 min. The CC50 in data set [2] was > 250000 nM. Moreover, the concentration for a half-maximal effect (EC50) in data set [11] stood at 14 nM.

As for `COC(=O)[C@H](Nc1c(C(=O)NCc2ccc(F)cc2F)c(=O)n(O)c2ncccc12)c1ccccc1`, the EC50 in data set [9] amounted to 22 nM; in data set [11] it was 7.4 nM. The molecule also came in with a Retention_time in data set [1] of 26.3 min.

On to `O=C(NCc1ccc(F)cc1F)c1c(NCCCCc2ccccc2)c2cccnc2n(O)c1=O`, for which the EC50 in [3] came out at 243 nM; in data set [5] it was 40 nM; in data set [9], 116 nM; in data set [11], 50 nM. The selectivity ratio in data set [4] is 2040. Moreover, the IC50 in data set [6] turned out to be 12000 nM; in data set [10] it was 280 nM. For the same molecule, the “Ratio EC50” value in data set [7] was 5; in [8], 0.8; in [12], 2. This molecule also returned a Retention_time in [1] of 26.7 min. Moreover, in data set [2], the CC50 turned out to be 102000 nM.

`COC(=O)[C@H](CO)Nc1c(C(=O)NCc2ccc(F)cc2F)c(=O)n(O)c2ncccc12`: the IC50 amounted to 5800 nM in [6] and 8.4 nM in data set [10]. Also, in data set [1], the Retention_time is on record as 15.9 min. In addition, the cytotoxic concentration (CC50) in data set [2] was > 250000 nM. The EC50 in [11] was 9.7 nM.

The values above are taken from ChEMBL document CHEMBL3286128 (J Med Chem, 2014).
